Sampled rows, rich in hits. Any-hit rate of the full collection: about 7.1%.
H69AR inhibit = proliferation blockers of H69AR lung cancer cells, primary screen, cell-based, human, 86K library. viability, % at 10 µM. 85,000 tested, 6% active. H69AR lung tumor viability, ATP luminescence, 72 h; hits give low values. AID 598, 2007;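 active means viability at or below 40%; inactive means viability above 40%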;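 further: multidrug resistant small cell line overexpressing MRP-1 efflux transporter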
Fibroblast inh = antiproliferative effect on LL 47 fibroblasts – human, LL 47 cells, CellTiter-Glo luminescence, primary screen | viability, % at 10 µM | LL 47 human lung fibroblast viability, ATP luminescence; hits give low values | 85,000 tested, 1.1% active;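 active means viability at or below 50% in the single dose screen; inactive means viability above 50%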;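 further: compound exposure lasted 72 h before the ATP readout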
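Assay system: human lung fibroblast line LL 47, low passage. Input: 1,150 fibroblasts seeded per well. Times: overnight cell rest, 72 h compound treatment at 37 °C. Evaluation: % viability of median cell-only signal. Technique: luminescent ATP detection, CellTiter-Glo. Control set: cell-only wells, no compound.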
Cav3 T inh = Cav3.2 calcium influx blockers – cell-based, Fluo-4 calcium fluorescence, FDSS, MLSMR library, primary screen; Voltage-dependent T-type calcium channel subunit alpha-1H (Homo sapiens), O95180; Cav3.2-expressing cells; hits give low values; B-score at 10 µM; 100,000 tested, 4% active; AID 449739, 2010;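 active means single-dose well whose peak fluorescence ratio is a statistical outlier from its plate by either plate-standardised score or position-corrected B-score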
Target sequence (O95180 whole entry, looked up): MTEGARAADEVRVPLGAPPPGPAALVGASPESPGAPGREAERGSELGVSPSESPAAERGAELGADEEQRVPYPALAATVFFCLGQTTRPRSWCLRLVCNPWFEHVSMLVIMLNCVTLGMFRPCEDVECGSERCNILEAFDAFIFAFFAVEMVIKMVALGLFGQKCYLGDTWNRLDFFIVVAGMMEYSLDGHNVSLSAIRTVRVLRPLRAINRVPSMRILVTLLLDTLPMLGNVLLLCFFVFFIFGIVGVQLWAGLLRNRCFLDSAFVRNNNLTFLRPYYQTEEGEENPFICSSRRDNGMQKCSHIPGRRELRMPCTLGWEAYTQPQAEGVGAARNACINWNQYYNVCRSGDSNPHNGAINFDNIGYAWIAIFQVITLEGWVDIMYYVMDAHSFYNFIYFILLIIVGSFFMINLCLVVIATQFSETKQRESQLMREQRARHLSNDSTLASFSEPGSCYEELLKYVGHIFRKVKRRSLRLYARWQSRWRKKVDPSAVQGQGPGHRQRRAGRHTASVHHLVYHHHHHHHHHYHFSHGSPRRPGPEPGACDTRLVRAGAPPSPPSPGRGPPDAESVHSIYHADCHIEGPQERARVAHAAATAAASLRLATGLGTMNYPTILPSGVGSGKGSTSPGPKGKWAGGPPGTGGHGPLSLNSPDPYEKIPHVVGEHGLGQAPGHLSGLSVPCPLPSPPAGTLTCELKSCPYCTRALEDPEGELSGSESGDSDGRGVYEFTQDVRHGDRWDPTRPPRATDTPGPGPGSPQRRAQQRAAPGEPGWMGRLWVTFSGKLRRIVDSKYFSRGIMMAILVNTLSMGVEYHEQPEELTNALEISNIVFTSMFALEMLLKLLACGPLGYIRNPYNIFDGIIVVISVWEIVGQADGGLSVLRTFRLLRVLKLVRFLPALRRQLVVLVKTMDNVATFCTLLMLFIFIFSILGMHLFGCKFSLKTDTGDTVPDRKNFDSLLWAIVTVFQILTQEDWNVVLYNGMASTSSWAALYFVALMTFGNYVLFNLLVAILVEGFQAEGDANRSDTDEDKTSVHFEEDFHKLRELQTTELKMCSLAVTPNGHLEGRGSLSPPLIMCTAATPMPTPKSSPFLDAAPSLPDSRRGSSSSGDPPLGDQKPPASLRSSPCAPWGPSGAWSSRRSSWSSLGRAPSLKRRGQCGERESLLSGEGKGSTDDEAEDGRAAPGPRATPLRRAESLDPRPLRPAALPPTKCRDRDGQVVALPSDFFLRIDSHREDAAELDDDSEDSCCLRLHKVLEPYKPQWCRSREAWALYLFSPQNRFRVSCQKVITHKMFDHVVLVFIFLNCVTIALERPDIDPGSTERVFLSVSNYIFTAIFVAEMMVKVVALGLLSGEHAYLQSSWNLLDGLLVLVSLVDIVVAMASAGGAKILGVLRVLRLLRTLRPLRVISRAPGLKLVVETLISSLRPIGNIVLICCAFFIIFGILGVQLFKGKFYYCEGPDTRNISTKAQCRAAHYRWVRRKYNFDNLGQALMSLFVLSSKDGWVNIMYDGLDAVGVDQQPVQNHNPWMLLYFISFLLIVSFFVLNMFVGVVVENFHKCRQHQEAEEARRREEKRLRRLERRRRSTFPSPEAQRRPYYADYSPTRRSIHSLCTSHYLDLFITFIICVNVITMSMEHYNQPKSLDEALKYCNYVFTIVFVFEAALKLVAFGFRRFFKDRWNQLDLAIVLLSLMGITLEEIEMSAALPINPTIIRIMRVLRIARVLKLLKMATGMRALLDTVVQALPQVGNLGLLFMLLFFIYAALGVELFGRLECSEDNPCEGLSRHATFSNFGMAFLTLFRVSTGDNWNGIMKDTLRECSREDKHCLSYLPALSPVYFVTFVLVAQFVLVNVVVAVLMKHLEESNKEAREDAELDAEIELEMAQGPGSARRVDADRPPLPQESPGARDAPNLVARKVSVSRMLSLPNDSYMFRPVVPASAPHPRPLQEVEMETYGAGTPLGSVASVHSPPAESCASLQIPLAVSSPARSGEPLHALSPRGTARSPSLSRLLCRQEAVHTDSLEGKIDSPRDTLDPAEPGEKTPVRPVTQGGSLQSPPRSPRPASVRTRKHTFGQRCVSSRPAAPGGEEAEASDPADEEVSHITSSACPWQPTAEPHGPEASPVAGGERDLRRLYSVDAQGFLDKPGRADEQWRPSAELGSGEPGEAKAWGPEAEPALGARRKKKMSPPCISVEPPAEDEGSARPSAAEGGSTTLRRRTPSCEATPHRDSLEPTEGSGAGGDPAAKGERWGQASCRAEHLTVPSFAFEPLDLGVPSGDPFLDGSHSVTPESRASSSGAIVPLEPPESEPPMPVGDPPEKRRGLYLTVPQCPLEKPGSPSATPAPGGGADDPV
HCT116 PTEN-null = growth suppression of PTEN-null HCT116, primary screen, cell-based, CellTiter-Glo; HCT116 PTEN-null viability, 60 h; hits give low values; viability, % at 10 µM; 140,000 tested, 1.2% active; AID 827, 2007;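 active means viability at or below a set limit, 4 SD under the median of all tested compounds, cut at about 3.7% in these data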;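 further: PTEN knockout HCT116 line with beta catenin targeted HCT116 as companion control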
bCat KO growth = primary screen for growth suppressors in beta-catenin knockout HCT116 cells (colon tumor, human); HCT116 beta-catenin knockout viability, CellTiter-Glo, 60 h; hits give low values; viability, % at 10 µM; 140,000 tested, 1.5% active;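 active means viability at or under a set limit, the compound median less 4 SD, cut at about 6% in these data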
HUVEC inhibit = inhibitors of HUVEC proliferation, primary screen, cell-based, 384-well; CellTiter-Glo luminescence, 72 h; hits give low values; viability, % at 10 µM (by protocol); 86,000 tested, 1.1% active; AID 648, 2007;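 active means viability at or below 30%; inactive means viability above 30%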
Hits are given with their value; n = inactive; x = not tested or not shown.

SMILES	H69AR inhibit	Fibroblast inh	Cav3 T inh	HCT116 PTEN-null	bCat KO growth	HUVEC inhibit
CCCN(CCC)S(=O)(=O)c1ccc(C(=O)Nc2cc3oc4ccccc4c3cc2OC)cc1	x	x	x	n	n	x
COc1ccccc1C(c1nnnn1CCc1ccccc1)N1CCCCCC1 (stereo not drawn)	n	n	-8.98	n	n	n
CCOc1ccccc1N1CCN(C(=O)C(F)(F)F)CC1	n	n	n	n	n	n
CC(C)(C)NC(=S)NCc1cccnc1	x	x	n	n	n	x
CC(CNc1ccccc1O)C(=O)O (stereo not drawn)	x	x	x	n	n	x
CCOc1cc(NC(=O)c2ccco2)c(OCC)cc1NC(=O)Cc1cccc(OC)c1	n	n	n	n	n	n
CC(=O)Nc1cccc(C(=O)/C=C/c2ccc(/C=C/C(=O)c3cccc(NC(C)=O)c3)cc2)c1	x	x	x	1.8	4.2	x
COc1cccc(C(c2nnnn2CCc2ccccc2)N2CCN(c3ccccc3)CC2)c1OC (stereo not drawn)	n	n	-4.17	n	n	n
O=C(CN1C(=O)COc2ccccc21)NCCCN1CCc2ccccc2C1	n	n	n	n	n	n
CCN(CC)C(C)C(=O)NCC1(c2ccccc2)CCOCC1 (stereo not drawn)	n	n	n	n	n	n
C=C(C)COc1ccc(-c2n[nH]c(C)c2-c2ccc(OC)cc2)c(O)c1	13.6	33.1	n	1.4	1.3	10.7
COc1ccccc1C1=NOC(C)(c2nnc(-c3cccc(Cl)c3)o2)C1 (stereo not drawn)	x	x	n	x	x	x
CCCCOC(=O)n1c(=O)oc2cc(S(=O)(=O)N3CCCCC3)ccc21	x	x	-4.8	n	n	x
Cc1nc2ccccc2c(=O)n1/N=C/c1ccc(N(C)C)cc1	n	n	n	n	n	n
C=CCn1c(=O)[nH]c2cc(C(=O)N3CCN(c4cc(C)ccc4C)CC3)ccc2c1=O	25	n	x	n	n	n
CC(C)(C)OC(=O)COc1cc(O)c2c(=O)cc(-c3ccccc3)oc2c1	x	x	x	n	n	x
CCOC(=O)c1[nH]c(C)c(C(=O)N2CCc3ccccc32)c1C	26	49	n	n	n	n
CC(C)=CCCC(C)CN1CCC(O)CC1 (stereo not drawn)	n	n	n	n	n	n
CC(C)(C)n1nnnc1C(c1cccs1)N(Cc1ccc(Cl)cc1)CC1CCCO1 (stereo not drawn)	n	n	-4.58	n	n	n
Cc1ccc(CN2CCSc3ccc(C(=O)N4CCN(c5ncccn5)CC4)cc32)cc1	n	n	n	n	n	n
CCNc1ccc(S(=O)(=O)N(C)C)cc1NCC(=O)Nc1ccc(F)c(Cl)c1	x	x	x	n	n	x
COc1ccc(-n2c(Cc3cccn3C)nnc2SCC(=O)Nc2ccc(F)cc2)cc1	n	n	-8.6	n	n	n
Cc1cc(C)c(C)c(S(=O)(=O)N2CCN(C(=O)c3cc(=O)[nH]c4ccccc34)CC2)c1C	11.7	n	n	n	n	n
Cc1ccc(S(=O)(=O)Nc2cccc3cccnc23)cc1	1.9	5.8	n	1.6	1.6	n
O=[N+]([O-])c1ccc(N/N=C2/CCCCC2c2ccccn2)cc1 (stereo not drawn)	x	x	x	n	n	x
SMILES	H69AR inhibit	Fibroblast inh	Cav3 T inh	HCT116 PTEN-null	bCat KO growth	HUVEC inhibit
O=C(CCSc1nc(-c2ccco2)cc(C(F)(F)F)n1)N1CCCc2ccccc21	n	n	-3.6	n	n	n
COc1ccc(CNC(=O)c2c(N)n(CCCN3CCOCC3)c3nc4ccccc4nc23)cc1	1.2	n	n	1.7	1.4	7.0
O=c1[nH]c2ccccc2n1CCCN1CCN(C(c2ccccc2)c2ccccc2)CC1	27	n	-5	n	5.6	n
CN(C)c1cccc(C(=O)Nc2cc(C(F)(F)F)ccc2-n2cnc3ccccc32)c1	x	x	x	n	n	x
CCc1cc2c(=O)[nH]c(-c3ccccn3)nc2s1	x	x	x	2.3	2.5	x
O=c1[nH]c2cc3c(cc2cc1CN(CC1CCCO1)S(=O)(=O)c1ccc(Cl)cc1)OCCO3 (stereo not drawn)	12	n	n	n	n	n
CCOC(=O)c1cc(-c2ccccc2)sc1NC(=O)C(C)N1C(=O)c2ccccc2C1=O (stereo not drawn)	x	x	x	n	n	x
C=C(C)Cn1c(-c2ccccc2)nc2ccccc21	n	n	-4.07	n	n	n
COc1ccc(C)cc1NC(=S)N1CCN(S(C)(=O)=O)CC1	x	x	x	n	n	x
CN1CC(=O)N2[C@H](c3ccc4c(c3)OCO4)c3[nH]c4ccccc4c3C[C@@H]2C1=O	x	x	n	x	x	x
O=C1C(=O)N(O)C2CCCCC2N1O (stereo not drawn)	x	x	x	n	n	x
COc1ccc2nc(NC(=O)C3CCCN3S(=O)(=O)c3ccc(C)cc3)sc2c1 (stereo not drawn)	n	n	-3.7	n	n	n
COc1cccc(-c2nc(NCC3CCCO3)c3ccccc3n2)c1O (stereo not drawn)	31.9	n	n	n	n	n
COc1ccc2oc(C(=O)OCC(=O)NCCN3C(=O)CSC3=O)c(C)c2c1	x	x	x	n	n	x
CCCCOc1ccc(-c2nnn(CC(=O)NCc3ccco3)n2)cc1	29	n	n	n	n	n
CC(C)C1Oc2ccccc2N(CC(=O)N(Cc2ccncc2)Cc2ccco2)C1=O (stereo not drawn)	n	n	n	n	n	n
CCCCc1cc(=O)oc2cc(C)cc(O)c12	10	n	n	n	5.1	n
O=C(/C=C/c1ccccc1)C1C(=O)c2ccccc2C1=O	x	x	x	n	n	x
CC(C)N(C(=O)COc1ccc(Br)cc1Cl)C(C)C	n	n	-5.5	n	n	n
O=[n+]1cc(-c2ccc(Cl)cc2)n([O-])c2c1CCCCC2	x	x	x	n	n	x
O=C(Cc1n[nH]c(=O)c2ccccc12)OCC(=O)c1ccc2c(c1)OCCO2	24	n	n	n	n	n
COc1cccc(C(=O)CSc2nnc(-c3cc(OC)cc(OC)c3)o2)c1	8.7	n	n	n	n	24
O=C(N[C@@H](Cc1ccccc1)C(=O)OCc1ccccc1)c1nc[nH]c1C(=O)N1CCc2ccccc2C1	x	x	n	x	x	x
Cn1nc([N+](=O)[O-])nc1Sc1nnc(-c2ccccc2)o1	2.6	n	n	2.6	3.4	n
COc1ccccc1NC(=O)c1ccc(NC(=O)COC(=O)C2(C)CC2(Cl)Cl)cc1 (stereo not drawn)	x	x	x	n	n	x
O=C(NCc1ccc2c(c1)OCO2)c1cc(-c2ccccc2)on1	n	n	-4.6	n	n	n

Compound activity from PubChem BioAssay.
